# Only some compounds are listed: those with a hit (about 4.1% of all), similar ones and a draw of the others.
# NF-kB expr up: activators of NF-kB expression in neurons, primary screen, cell-based, HTS; human neuronal cells, NF-kB reporter expression; active compounds read high; fold change at 12.5 µM; AID 1239, 2008; actives 1.6% (n = 190,000); in the data active means fold change above about 3.3
# APP 5'UTR act: activators of APP 5'UTR luciferase reporter, primary screen, SH-SY5Y cells; SH-SY5Y APP 5'UTR luciferase reporter, luminescence; zero percent = DMSO vehicle wells; activation, % at 2 µM; AID 1276, 2008; actives 1% (n = 190,000);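 active means activation above a set limit, based on mean plus 3 SD of controls, cut at about 140% in these data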
# FLuc act counter: FLuc activators, initial screening, artefact control for FLuc-dependent activation tests, biochemical, ATPlite luminescence; activation factor at 10 µM; AID 1027, 2008; ATPlite luciferase biochemical, 10 min; 0 = ATP-free wells, 1 = DMSO control; 200,000 tested, under 10 active; Luciferin 4-monooxygenase (Photinus pyralis), P08659;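 active means luciferase activation factor, scaled between plate controls, of at least 2 with compound at 10 µM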
# Target sequence (P08659 whole entry, looked up): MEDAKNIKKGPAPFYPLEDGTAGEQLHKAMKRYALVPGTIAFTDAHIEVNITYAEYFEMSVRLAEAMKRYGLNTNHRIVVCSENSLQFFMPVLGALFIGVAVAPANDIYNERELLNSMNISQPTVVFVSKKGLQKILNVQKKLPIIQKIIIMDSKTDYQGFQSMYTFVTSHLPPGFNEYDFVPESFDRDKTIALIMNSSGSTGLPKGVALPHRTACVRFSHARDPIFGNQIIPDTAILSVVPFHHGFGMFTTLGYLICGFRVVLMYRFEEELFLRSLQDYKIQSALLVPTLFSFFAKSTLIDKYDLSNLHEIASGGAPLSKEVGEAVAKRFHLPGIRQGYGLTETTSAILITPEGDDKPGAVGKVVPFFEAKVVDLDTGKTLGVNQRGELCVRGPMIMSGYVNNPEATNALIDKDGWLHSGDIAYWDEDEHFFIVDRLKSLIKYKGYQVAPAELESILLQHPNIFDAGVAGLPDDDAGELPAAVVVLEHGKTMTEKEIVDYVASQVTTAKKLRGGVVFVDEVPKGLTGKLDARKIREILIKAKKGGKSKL
#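 Assay system: Luciferase/luciferin detection reagent, cell-free biochemical luciferase assay / Also added: ATP substrate / Schedule: 10 min at ambient temperature / Measured by: luminescence measurement of luciferase light output / Benchmarks: low control with PBS replacing ATP, high control enzyme plus ATP without compound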
# FLuc inh counter: firefly luciferase enzyme inhibitors, primary screen, artefact control for luciferase-based inhibitor screens, biochemical, luminescence, ATPLite; 10 min; inhibition, % at 10 µM; actives 1.5% (n = 200,000); AID 1006, 2008;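 active means inhibition above about 50% when tested at 10 µM, limit read from the data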
# STAT1 act: STAT1 signaling activators, primary screen, cell-based, HTS, luciferase reporter | NIH 3T3 STAT1-luciferase reporter, IFN-gamma, luminescence; 100% = IFN-gamma alone, no compound | activation (% of control), % at 5.5 µM | actives 2.6% (n = 200,000) | AID 932, 2007;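 active means activation above the screen-wide mean activation plus 3 SD, cut at about 130% in these data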;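 further: raw ratio to IFN-gamma control signal so 100% means no change and 0% no light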
# STAT1 act conf: STAT1 signaling activators, confirmation, cell-based, HTS, luciferase reporter; shares compounds with STAT1 act; NIH 3T3 STAT1-luciferase reporter, IFN-gamma potentiation, luminescence; 100% = IFN-gamma EC80 alone, no compound; activation (% of control), % at 5.7 µM; actives 97% (n = 1,200); AID 1262, 2008;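 active means activation above a set limit carried over from the earlier primary STAT1 screen, cut at about 140% in these data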;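 further: simple ratio to median IFN-gamma plus DMSO wells so 0% means no light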
# NFkB act STAT1ct: NF-kB reporter activators, TNF-alpha stimulated, counter-screen for STAT1 activator project, cell-based, HEK293T, luciferase luminescence; shares compounds with STAT1 act; 100% = TNF-alpha with vehicle only; activation (% of control), % at 5.7 µM; actives 43% (n = 1,200); AID 1306, 2008;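 active means activation above the mean of solvent-only control wells plus 3 SD, set per campaign, cut at about 130% in these data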;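 further: TNF-alpha given at a submaximal dose yielding about 80% of full reporter signal; values are well signal over median control so 100% means no change and 0% no light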
# STAT3 act 2: STAT3 reporter activation by STAT1 hits, confirmation, counter-screen for STAT1 activator project, U3A cells, luciferase, luminescence; shares compounds with STAT1 act; IL-6; cells lack STAT1; 100 = IL-6 alone, no compound effect; activation (% of control), % at 5.7 µM; actives 46% (n = 1,200);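 active means activation above the solvent-only control well mean plus 3 SD, set per plate batch, cut at about 110% in these data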;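 further: 0% = no luminescence and 100% = median IL-6 plus DMSO wells; higher means more STAT3 reporter activation so hits are non-selective activators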
# Starred values were filed as active, the others as inactive; · = no result given.
SMILES,NF-kB expr up,APP 5'UTR act,FLuc act counter,FLuc inh counter,STAT1 act,STAT1 act conf,NFkB act STAT1ct,STAT3 act 2
Cc1cccc(/C=C/C(=O)c2ccc(N3CCOCC3)cc2)c1,0.9,-1,0.8,22,105,·,·,·
O=C(O)C1CCCCC1C(=O)Nc1ccccc1Nc1ccccc1 (stereo not drawn),1,-19,1,-1,105,·,·,·
Cc1ccc(/C=N/N=C/c2ccc(C)s2)s1,10*,178*,0.3,74*,177*,238*,120,99
O=C(Nc1cnc2ccccc2c1)c1ccco1,6.2*,157*,0.8,23,152*,183*,105,90
CCCC(=O)Nc1cccc(-c2nc3cc(C)c(C)cc3o2)c1,3,135,0.6,40,177*,201*,128,107
COC(=O)[C@@]1(Cc2ccc(OC)cc2)[C@H]2c3cc(C(=O)N4CCCC4)n(Cc4ccc(C)o4)c3C[C@H]2CN1C(=O)c1ccccc1,0.54,14,1,-4,105,·,·,·
N#CC1=C(N)OC2=C(C(=O)CCC2)C1Cc1ccccc1 (stereo not drawn),·,19,·,·,91,·,·,·
Cc1cc(=O)[nH]c(SCc2cn3ccccc3n2)n1,1.2,-39,0.9,5,102,·,·,·
Cn1cc(-c2nnc(-c3ccccc3)o2)c2ccccc21,5.2*,130,0.4,59*,159*,258*,118,130*
Cc1nc2ccc(NC(=O)c3ccco3)cc2s1,1.1,69,0.7,29,126,·,·,·
O=C1c2ccccc2C2=Nc3ccccc3SC(c3cccc(F)c3)C12 (stereo not drawn),1.1,-17,1,-4,108,·,·,·
CCc1ccc(NC(=O)C(=S)NC2CCCCC2)cc1,2.9,116,0.9,10,160*,200*,144*,113*
CCc1ccc(NC(=O)CCc2nc3ccccc3[nH]2)cc1,1.5,-10,1,-2,98,·,·,·
CNC(=O)c1ccccc1NC(=O)c1c(O)c2c([nH]c1=O)CCCC2,0.84,-3,0.9,13,106,·,·,·
C#CCN1C(=O)S/C(=C/c2cc(C)n(CC)c2C)C1=O,1.9,118,0.7,26,199*,239*,134*,102
O=C(N/N=C/c1ccc(Cl)cc1Cl)c1cccc(F)c1,1.6,127,0.7,26,160*,212*,142*,107
O=c1[nH]c2ccccc2nc1/C=C/c1ccc(F)cc1,1.8,107,0.3,68*,159*,166*,130,107
CC(C)(C)C(=O)Nc1ccc(C(=O)OC2CCCCC2)cc1,3.6*,133,1,-2,162*,219*,145*,133*
NC(N)=NC1=NC(=O)/C(=C/c2ccccc2-n2cccn2)S1,1,22,1.1,-6,100,·,·,·
Cc1ccc(S(=O)(=O)N(Cc2ccc(Cl)cc2)c2ccccc2C(=O)NCc2ccco2)cc1,0.65,1,1,-4,101,·,·,·
CC1(C(=O)OCc2cc(=O)n3cc(Br)ccc3n2)CC1(Cl)Cl (stereo not drawn),1.2,82,0.9,7,161*,168*,124,100
CCOc1ccc(C(=O)Nc2ccc(Cl)cn2)cc1Cl,4.9*,153*,1,5,158*,188*,137*,99
COc1ccc(C=C(c2nc3ccccc3s2)c2nc3ccccc3s2)cc1O,0.68,54,0.9,8,95,·,·,·
Cc1cc([N+](=O)[O-])nn1CCC(=O)Nc1nccs1,1.1,4,1.1,-5,110,·,·,·
O=C(/C=C/Nc1cccc(F)c1)c1ccco1,3.9*,102,0.2,76*,154*,192*,125,116*
SMILES,NF-kB expr up,APP 5'UTR act,FLuc act counter,FLuc inh counter,STAT1 act,STAT1 act conf,NFkB act STAT1ct,STAT3 act 2
COc1ccc2nc(Nc3ccccc3)sc2c1,8.1*,111,0.2,77*,151*,200*,138*,99
Fc1ccc(COc2ccc(/C=N/n3cnnc3)cc2)cc1,1.2,23,1,-2,92,·,·,·
COc1ccc(NC(=O)C(=S)NC2CCCCC2)cc1,0.91,121,0.8,24,158*,194*,138*,115*
COc1ccc(N/N=C(\C#N)C(=N)N2CCOCC2)cc1,1.2,51,0.9,9,116,·,·,·
CN(c1ccccc1C(=O)Nc1ccc2c(c1)OCO2)S(C)(=O)=O,1.1,-1,1,-5,101,·,·,·
Cc1ccsc1/C=N\NC(=O)c1cc(C(C)(C)C)[nH]n1,2.2,85,0.8,20,156*,171*,129,117*
COc1ccc2c(c1)CCC/C2=N\NC(=O)c1ccoc1C,1.7,108,0.8,15,151*,129*,117,100
CC(C)N1CCN(Cc2ccoc2)CC1CCO (stereo not drawn),1,16,1,-2,91,·,·,·
CC(=O)Nc1ccc(C(=O)CSc2cc(C)c3cccc(C)c3n2)cc1,0.99,8,1.1,-11,94,·,·,·
CC1=CC(C)(C)[N+](C)=CN1c1ccccc1,1.1,-6,1.1,-7,101,·,·,·
Cc1ccc(-n2ncc3c(NCc4ccccn4)ncnc32)c(C)c1,1.2,12,1.1,-8,100,·,·,·
N#CC1CC(c2ccccc2)=NN1c1ccccc1[N+](=O)[O-] (stereo not drawn),1.1,67,0.9,12,156*,155*,129,124*
S=C(Nc1ccc(Cl)cc1)c1nc2ccccc2[nH]1,2.5,·,0.3,66*,167*,192*,134*,102
COc1ccc2nc(Nc3ccc4c(c3)OCO4)sc2c1,2,75,0.9,13,152*,162*,128,100
Cc1ccc(NC(=O)c2ccn(C)n2)c(Br)c1,7*,142*,0.5,47,155*,198*,116,97
CC(C)NC(=O)C1(c2ccccc2)CC1(Cl)Cl (stereo not drawn),1.2,-8,1.1,-7,104,·,·,·
CCOC(=O)c1cnc(SCCc2ccccc2)nc1N,6.9*,190*,0.9,15,165*,189*,131,119*

# Screens (PubChem BioAssay)
